Experiments:
[1] = molecular target: Cannabinoid receptor 1 (Homo sapiens, UniProt P21554); assay: Evaluated for its binding affinity towards Cannabinoid receptor 1 (CB1)
[2] = species on record: Mus musculus; assay: Tested for the concentration for antinociception as measured by the tail-flick response (TF).; type: functional
[3] = species on record: Mus musculus; assay: Tested for the concentration that shows hypothermia as changes in rectal temperature (RT).; type: functional
[4] = species on record: Mus musculus; assay: Tested for the concentration for the inhibition of spontaneous activity (SA).; type: functional
[5] = tested on: Mus musculus; assay: The compound was tested for the concentration for the inhibition of spontaneous activity (SA) at a dose of 30 mg/kg.; type: functional
Procedure, shortened: (§1)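 Mice, single intravenous tail-vein dose in ethanol:emulphor:saline 1:1:18 at 0.1 mL/10 g. Several measures were taken in the same mouse. SA is % of control activity, and TF is %MPE with a 10-s maximum latency. Effect is expressed as percent of the Δ9-THC maximum (90% for SA, 100% for TF).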

[6] = tested on: Mus musculus; assay: The compound was tested for the concentration for antinociception as measured by the tail-flick response (TF) at a dose of 30 mg/kg.; type: functional; procedure, shortened: as §1
[7] = tested on: Mus musculus; assay: The compound was tested for the concentration that shows hypothermia as changes in rectal temperature (RT) at a dose of 30 mg/kg.; type: functional
Procedure, shortened: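 Mice, single intravenous tail-vein dose in ethanol:emulphor:saline 1:1:18 at 0.1 mL/10 g. Rectal temperature change (Δ°C) was measured in the same mouse as the other behavioural measures.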

[8] = tested on: Mus musculus; assay: The compound was tested for the concentration for the inhibition of spontaneous activity (SA) at a dose of 100 mg/kg.; type: functional; procedure, shortened: as §1
[9] = species on record: Mus musculus; assay: Tested for the concentration that shows ring immobility (RI).; type: functional
[10] = tested on: Mus musculus; assay: The compound was tested for the concentration for antinociception as measured by the tail-flick response (TF) at a dose of 60 mg/kg.; type: functional; procedure, shortened: as §1

Cannabinoid receptor 1, sequence (P21554 whole entry): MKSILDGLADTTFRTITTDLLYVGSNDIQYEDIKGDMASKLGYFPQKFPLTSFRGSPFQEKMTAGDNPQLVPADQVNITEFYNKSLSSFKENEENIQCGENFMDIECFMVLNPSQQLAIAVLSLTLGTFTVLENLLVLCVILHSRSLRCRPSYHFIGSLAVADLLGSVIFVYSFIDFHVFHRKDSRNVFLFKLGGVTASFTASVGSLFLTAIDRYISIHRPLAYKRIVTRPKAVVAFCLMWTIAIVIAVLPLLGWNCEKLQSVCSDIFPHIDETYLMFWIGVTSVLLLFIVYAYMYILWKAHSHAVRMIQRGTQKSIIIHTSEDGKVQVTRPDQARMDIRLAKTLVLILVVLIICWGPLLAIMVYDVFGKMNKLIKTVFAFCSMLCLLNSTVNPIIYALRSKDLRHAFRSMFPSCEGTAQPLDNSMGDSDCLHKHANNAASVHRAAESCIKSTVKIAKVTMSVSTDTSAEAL

Row | Structure (SMILES) | Ki [1] | ED50 [2] | ED50 [3] | ED50 [4] | inhibition in vivo at 30 mg/kg [5] | inhibition in vivo at 30 mg/kg [6] | inhibition in vivo at 30 mg/kg [7] | inhibition in vivo at 100 mg/kg [8] | ED50 [9] | inhibition in vivo at 60 mg/kg [10]
1 | CC1=CC[C@@H]2[C@@H](C1)c1c(O)cc(C(C)(C)CCCCOc3ccc(C#N)cc3)cc1OC2(C)C | 3 nM | 1.15 mg/kg | 4.24 mg/kg | 0.1 mg/kg |  |  |  |  |  | 
2 | CC1=CC[C@@H]2[C@@H](C1)c1c(O)cc(C(C)(C)CCCCC(=O)Nc3ccc(Cl)cc3)cc1OC2(C)C | 187 nM |  |  |  | 39% | 15% | -1.6% |  |  | 
3 | CC1=CC[C@@H]2[C@@H](C1)c1c(O)cc(C(C)(C)CCCCC(=O)NN3CCCCC3)cc1OC2(C)C | 1.2 nM | 0.16 mg/kg | 0.17 mg/kg | 0.04 mg/kg |  |  |  |  |  | 
4 | CC1=CC[C@@H]2[C@@H](C1)c1c(O)cc(C(C)(C)CCCCCC#N)cc1OC2(C)C | 0.6 nM | 0.01 mg/kg | 0.005 mg/kg | 0.006 mg/kg |  |  |  |  |  | 
5 | CC1=CC[C@@H]2[C@@H](C1)c1c(O)cc(C(C)(C)CCCCC(=O)Nc3ccc(S(N)(=O)=O)cc3)cc1OC2(C)C | 19 nM | 3.2 mg/kg | 1.7 mg/kg | 2.03 mg/kg |  |  |  |  |  | 
6 | CC1=CC[C@@H]2[C@@H](C1)c1c(O)cc(C(C)(C)CCCCC(=O)Nc3ccc(Cl)cc3Cl)cc1OC2(C)C | 18 nM | 14 mg/kg | 3.7 mg/kg |  | 27% |  |  |  |  | 
7 | CC1=CC[C@@H]2[C@@H](C1)c1c(O)cc(C(C)(C)CCCCC(=O)NCCc3ccc(S(N)(=O)=O)cc3)cc1OC2(C)C | 29 nM | > 100 mg/kg | > 100 mg/kg |  |  |  |  | 60% | > 100 mg/kg | 
8 | CC1=CC[C@@H]2[C@@H](C1)c1c(O)cc(C(C)(C)CCCCC(=O)NCc3ccc(S(N)(=O)=O)cc3)cc1OC2(C)C | 60 nM |  | 37 mg/kg | 31 mg/kg |  |  |  |  |  | 60%
9 | CC1=CC[C@@H]2[C@@H](C1)c1c(O)cc(C(C)(C)CCCCC#N)cc1OC2(C)C | 0.36 nM | 0.0047 mg/kg | 0.19 mg/kg | 0.007 mg/kg |  |  |  |  | 0.095 mg/kg | 
10 | CC1=CC[C@@H]2[C@@H](C1)c1c(O)cc(C(C)(C)CCCC(O)C#N)cc1OC2(C)C (stereo not given in full) | 13 nM | 0.11 mg/kg | 1.5 mg/kg | 0.52 mg/kg |  |  |  |  | 1.07 mg/kg | 
11 | CC1=CC[C@@H]2[C@@H](C1)c1c(O)cc(C(C)(C)CCCCC(C#N)c3ccccc3)cc1OC2(C)C (stereo not given in full) | 9.2 nM | 1.4 mg/kg | 4.2 mg/kg | 6.51 mg/kg |  |  |  |  | 5.05 mg/kg | 
12 | CC1=CC[C@@H]2[C@@H](C1)c1c(O)cc(C(C)(C)CCCCC(=O)N(C)C)cc1OC2(C)C | 0.86 nM | 0.031 mg/kg | 0.12 mg/kg | 0.0015 mg/kg |  |  |  |  |  | 
13 | CCN(CC)C(=O)CCCCC(C)(C)c1cc(O)c2c(c1)OC(C)(C)[C@@H]1CC=C(C)C[C@@H]21 | 13 nM | 0.1 mg/kg | 0.4 mg/kg | 0.09 mg/kg |  |  |  |  |  | 
14 | CCCCCCC(C)(C)c1cc(O)c2c(c1)OC(C)(C)[C@@H]1CC=C(C)C[C@@H]21 | 0.77 nM | 0.04 mg/kg | 0.04 mg/kg | 0.07 mg/kg |  |  |  |  | 0.05 mg/kg | 
15 | CCCCCc1cc(O)c2c(c1)OC(C)(C)[C@@H]1CCC(C)=C[C@@H]21 [DRONABINOL] |  | 1.4 mg/kg | 1.4 mg/kg | 1 mg/kg |  |  |  |  | 1.5 mg/kg | 

— ChEMBL document CHEMBL1131164, “Potent cyano and carboxamido side-chain analogues of 1', 1'-dimethyl-delta8-tetrahydrocannabinol” (J Med Chem, 1998)
